In ChEMBL document CHEMBL4673245, “Discovery of AZD9833, a Potent and Orally Bioavailable Selective Estrogen Receptor Degrader and Antagonist” (J Med Chem, 2020):

Columns and labels:
[1] = Chemical stability of compound assessed as drug degradation in buffer at pH 10 stored at 22 to 60 degreeC measured after 5 days; assay type: physicochemical; details: pH 10, 120 h, time 5 day
[2] = Stability of compound at 40 degC and 75% relative humidity assessed parent compound remaining measured after 3 months using crystalline form of sample by chromatographic method; assay type: physicochemical; details: solid sample, read-out: Stabilty
[3] = In vivo antagonist activity at ERalpha in human MCF7 cells xenografted CB17 SCID mouse assessed as decrease in PR expression level at 50 mg/kg, po administered daily via oral gavage for 21 days measured 24 hrs post last dose by Western blot analysis relative to control; assay type: functional; set-up: scale not given: the % may be the effect or the level left; details: time 21 day
Cytochrome P450 1A2 = molecular target: T1, Cytochrome P450 1A2 (Homo sapiens, UniProt P05177); assay: Inhibition of CYP1A2 in human liver microsomes; assay type: ADME
T1 sequence (P05177 whole entry): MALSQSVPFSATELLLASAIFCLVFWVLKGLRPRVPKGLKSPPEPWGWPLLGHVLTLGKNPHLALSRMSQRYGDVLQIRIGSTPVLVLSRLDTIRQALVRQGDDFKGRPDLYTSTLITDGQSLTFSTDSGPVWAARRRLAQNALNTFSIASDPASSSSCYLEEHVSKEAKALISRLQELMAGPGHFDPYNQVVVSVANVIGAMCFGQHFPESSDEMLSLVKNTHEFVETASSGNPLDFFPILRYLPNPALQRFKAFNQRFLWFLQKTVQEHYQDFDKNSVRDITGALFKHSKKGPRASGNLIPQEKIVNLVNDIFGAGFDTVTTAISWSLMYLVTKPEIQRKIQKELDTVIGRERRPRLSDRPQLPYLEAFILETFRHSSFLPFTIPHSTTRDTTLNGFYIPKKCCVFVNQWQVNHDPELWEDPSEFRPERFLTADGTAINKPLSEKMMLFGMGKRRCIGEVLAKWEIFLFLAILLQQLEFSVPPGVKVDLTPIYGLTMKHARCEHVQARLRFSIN
Outline: (§1)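 High-throughput human liver microsome panel of five CYP isoforms; inhibition reported as IC50.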

[4] = Chemical stability of compound assessed as drug degradation in deuterated buffer at pH 7.4 measured for 8 days; assay type: physicochemical; details: pH 7.4, 192 h, time 8 day
[5] = Dissociation constant, dibasic pKa of compound in 0.1 M potassium chloride in presence of azetidine by UV-vis spectroscopy; assay type: physicochemical
[6] = Antitumor activity against human […] cells xenografted in CB17 SCID mouse assessed as tumor growth inhibition at 2 mg/kg, po administered daily via oral gavage for 21 days relative to control; assay type: functional; details: MCF7, po, time 21 day, read-out: TGI
[7] = Fraction unbound in rat plasma; assay type: ADME, cell-free
Cytochrome P450 2C19 = Cytochrome P450 2C19 (Homo sapiens, UniProt P33261); assay: Inhibition of CYP2C19 in human liver microsomes; assay type: ADME; outline: as §1
Chain of Cytochrome P450 2C19 (P33261 whole entry): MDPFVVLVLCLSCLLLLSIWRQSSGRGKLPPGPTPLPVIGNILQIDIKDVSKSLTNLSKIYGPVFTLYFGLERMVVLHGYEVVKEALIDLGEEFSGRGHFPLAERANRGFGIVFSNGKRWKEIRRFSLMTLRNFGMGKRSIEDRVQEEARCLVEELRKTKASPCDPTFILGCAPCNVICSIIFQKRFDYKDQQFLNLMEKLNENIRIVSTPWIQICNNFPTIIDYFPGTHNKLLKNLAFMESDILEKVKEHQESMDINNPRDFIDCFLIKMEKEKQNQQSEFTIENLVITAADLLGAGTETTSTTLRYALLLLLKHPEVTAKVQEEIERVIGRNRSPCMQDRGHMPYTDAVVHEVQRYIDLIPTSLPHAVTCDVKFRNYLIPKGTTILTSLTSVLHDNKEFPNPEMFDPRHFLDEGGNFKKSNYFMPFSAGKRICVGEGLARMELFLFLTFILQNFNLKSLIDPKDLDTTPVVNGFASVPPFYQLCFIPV

[8] = Antitumor activity against human […] cells xenografted in CB17 SCID mouse assessed as tumor growth inhibition at 50 mg/kg, po administered daily via oral gavage for 21 days relative to control; assay type: functional, MCF7; set-up: scale not given: the % may be the effect or the level left; details: time 21 day
[9] = Clearance in rat at 0.5 mg/kg, iv or 1 mg/kg, po; assay type: ADME, organism-based; details: in vivo
Outline: (§2)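 Rat PK: single IV dose 0.5 mg/kg and oral dose 1 mg/kg, formulated in 5% DMSO:95% hydroxypropyl-β-cyclodextrin (30% w/v), dosed at 1 mL/kg IV and 4 mL/kg PO.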

[10] = Intrinsic clearance in rat hepatocytes assessed per million cells; assay type: ADME, cell-based, Hepatocyte; details: read-out: CLH
Outline: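 Hepatocyte intrinsic clearance measured from DMSO stock in isolated hepatocytes diluted to 1x10⁶ cells/mL; rate expressed as µl/min/10⁶ cells.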

MCF7 [11] = assay: Antiproliferative activity against human wild-type MCF7 cells assessed as decrease in estradiol-mediated cell viability incubated for 4 to 6 days by SYTOX Green dye based fluorescence assay; assay type: functional
[12] = Oral bioavailability in rat at 1 mg/kg; assay type: ADME, organism-based; details: in vivo; outline: as §2
MCF7 [13] = assay: Antitumor activity against human […] cells xenografted in CB17 SCID mouse assessed as decrease in tumor volume administered daily via oral gavage for 21 days; assay type: functional, cell-based; details: dose 0.5-50 mg/kg, time 21.0 day
[14] = Fraction absorbed in mouse at 2 mg/kg, iv or 5 mg/kg, po; assay type: ADME, organism-based; details: in vivo, read-out: Fabs
[15] = Photostability of compound under 1.2 mil lux.h white light and 200 W.h/m2 UV light assessed parent compound remaining using amorphous form of sample by chromatographic method; assay type: physicochemical
Cytochrome P450 3A4 = Cytochrome P450 3A4 (Homo sapiens, UniProt P08684); assay: Inhibition of CYP3A4 in human liver microsomes; assay type: ADME; outline: as §1
Chain of Cytochrome P450 3A4 (P08684 whole entry): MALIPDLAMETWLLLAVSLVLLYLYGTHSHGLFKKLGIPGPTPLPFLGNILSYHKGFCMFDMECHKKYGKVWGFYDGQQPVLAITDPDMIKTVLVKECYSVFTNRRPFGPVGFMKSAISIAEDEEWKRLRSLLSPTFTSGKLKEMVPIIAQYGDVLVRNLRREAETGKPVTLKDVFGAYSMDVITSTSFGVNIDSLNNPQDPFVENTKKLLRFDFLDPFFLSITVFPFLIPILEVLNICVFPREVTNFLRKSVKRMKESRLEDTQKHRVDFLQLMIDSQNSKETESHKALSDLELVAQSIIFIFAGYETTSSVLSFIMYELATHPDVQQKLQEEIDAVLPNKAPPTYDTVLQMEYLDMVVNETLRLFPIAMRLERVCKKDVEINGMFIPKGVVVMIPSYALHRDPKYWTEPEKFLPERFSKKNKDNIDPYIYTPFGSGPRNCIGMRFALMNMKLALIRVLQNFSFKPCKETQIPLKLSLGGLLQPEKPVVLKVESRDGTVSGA

[16] = Clearance in rat at 0.5 mg/kg, iv or 1 mg/kg, po relative to liver blood flow; assay type: ADME, organism-based; details: in vivo; outline: as §2
[17] = Half-life in rat at 0.5 mg/kg, iv or 1 mg/kg, po; assay type: ADME, organism-based; details: in vivo; outline: as §2
Histamine H3 receptor = Histamine H3 receptor (Homo sapiens, UniProt Q9Y5N1); assay: Antagonist activity at human histamine H3 receptor expressed in CHO-K1 cells after 10 mins by HTRF assay; assay type: cell-based
Chain of Histamine H3 receptor (Q9Y5N1 whole entry): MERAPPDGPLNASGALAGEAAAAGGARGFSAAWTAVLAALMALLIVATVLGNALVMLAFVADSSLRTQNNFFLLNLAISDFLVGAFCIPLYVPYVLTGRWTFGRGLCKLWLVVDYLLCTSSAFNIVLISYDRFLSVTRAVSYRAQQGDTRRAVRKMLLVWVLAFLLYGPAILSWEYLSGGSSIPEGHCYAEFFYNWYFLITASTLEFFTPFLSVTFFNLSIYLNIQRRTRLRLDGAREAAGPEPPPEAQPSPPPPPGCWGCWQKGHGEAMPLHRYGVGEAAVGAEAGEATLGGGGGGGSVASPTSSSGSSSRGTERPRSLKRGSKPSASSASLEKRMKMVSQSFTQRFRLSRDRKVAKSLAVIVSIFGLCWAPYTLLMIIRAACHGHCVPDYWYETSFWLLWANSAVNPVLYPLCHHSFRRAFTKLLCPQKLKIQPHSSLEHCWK

[18] = Fraction absorbed in rat at 0.5 mg/kg, iv or 1 mg/kg, po; assay type: ADME, organism-based; details: in vivo, read-out: Fabs; outline: as §2
[19] = Chemical stability of compound assessed as drug degradation in deuterated buffer at pH 4 measured for 8 days; assay type: physicochemical; details: pH 4, 192 h, time 8 day
[20] = Oral bioavailability in mouse at 5 mg/kg; assay type: ADME, organism-based; details: in vivo
[21] = Fraction unbound in dog plasma; assay type: ADME, cell-free, Canis lupus familiaris
[22] = Antitumor activity against human […] cells xenografted in CB17 SCID mouse assessed as tumor regression at 10 mg/kg, po administered daily via oral gavage for 21 days relative to control; assay type: functional, MCF7; details: time 21 day
[23] = molecular target: T2, Estrogen receptor (Homo sapiens) (UniProt P03372); assay: Induction of ERalpha degradation in human MCF7 cells assessed as maximum degradation incubated for 18 to 24 hrs by Alexa fluor 488/Hoechst staining based immunofluorescence imaging analysis relative to fulvestrant; assay type: cell-based; details: time lower […], time upper […]
T2 sequence (whole entry): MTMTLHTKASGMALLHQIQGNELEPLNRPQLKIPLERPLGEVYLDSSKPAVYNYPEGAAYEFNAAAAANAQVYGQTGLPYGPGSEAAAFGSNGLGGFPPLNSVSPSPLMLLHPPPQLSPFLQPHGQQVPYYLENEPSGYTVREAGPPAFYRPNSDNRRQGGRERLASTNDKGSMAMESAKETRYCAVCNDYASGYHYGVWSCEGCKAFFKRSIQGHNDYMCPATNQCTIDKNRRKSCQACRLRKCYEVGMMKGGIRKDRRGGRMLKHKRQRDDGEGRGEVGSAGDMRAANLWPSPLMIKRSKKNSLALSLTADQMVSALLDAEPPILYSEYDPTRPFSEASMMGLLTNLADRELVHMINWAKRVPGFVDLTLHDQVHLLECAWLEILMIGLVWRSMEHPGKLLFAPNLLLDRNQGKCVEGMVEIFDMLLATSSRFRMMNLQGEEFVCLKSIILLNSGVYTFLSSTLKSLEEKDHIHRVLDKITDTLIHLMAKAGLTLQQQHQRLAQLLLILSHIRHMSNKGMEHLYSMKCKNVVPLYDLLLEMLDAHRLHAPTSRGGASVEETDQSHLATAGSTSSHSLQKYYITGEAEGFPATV

With `C[C@@H]1Cc2c(ccc3[nH]ncc23)[C@@H](c2ccc(NC3CN(CCCF)C3)cn2)N1CC(F)(F)F` [CAMIZESTRANT] the Stabilty [1] was “Unstable”, the remaining at 2190 h [2] was 99.3% and the Activity [3] was 6.3%. For the same compound, the IC50 (Cytochrome P450 1A2) was > 30000 nM, the Stabilty [4] was “Stable” and the pKa [5] was 8.4. The inhibition in vivo at 2 mg/kg [6] was 73%, the fraction unbound [7] was 0.26 and the IC50 (Cytochrome P450 2C19) was > 30000 nM. It also gave an Activity [8] of 53%, a clearance [9] of 73 mL/min/kg and a hepatocyte CLint [10] of 23 µL/min/1e6 cells. For the same compound, the IC50 (MCF7 [11]) was 5.01 nM, the bioavailability [12] was 19% and the Activity (MCF7 [13]) was “Dose-dependent effect”. The Fa [14] was 50%, the Stabilty [15] was 78.9% and the IC50 (Cytochrome P450 3A4) was 2200 nM. The CL [16] was 106%, the half-life [17] was 3 h and the IC50 (Histamine H3 receptor) was 330 nM. For the same compound, the Fa [18] was > 95%, the Stabilty [19] was “Stable” and the bioavailability [20] was 16%. For the same compound, the fraction unbound [21] was 0.15, the Activity [22] was 15% and the Emax [23] was 99%.
